Counter-ions that a name gives are not always drawn. Like-named read-outs stand apart in the source and are kept apart here. Values belong to the compound of their own block, whether it stands above or below them.
Columns and labels:
lung HOP-62 = conditions: read-out: cytotoxicity (GI50 in μM) lung HOP-62; cited from earlier work
Human recombinant Top1 [1] = biological target: T1, Human recombinant Top1 (Homo sapiens, UniProt P11387); conditions: graded relative to 1 μM camptothecin; cited from earlier work
T1 sequence (P11387 1-765): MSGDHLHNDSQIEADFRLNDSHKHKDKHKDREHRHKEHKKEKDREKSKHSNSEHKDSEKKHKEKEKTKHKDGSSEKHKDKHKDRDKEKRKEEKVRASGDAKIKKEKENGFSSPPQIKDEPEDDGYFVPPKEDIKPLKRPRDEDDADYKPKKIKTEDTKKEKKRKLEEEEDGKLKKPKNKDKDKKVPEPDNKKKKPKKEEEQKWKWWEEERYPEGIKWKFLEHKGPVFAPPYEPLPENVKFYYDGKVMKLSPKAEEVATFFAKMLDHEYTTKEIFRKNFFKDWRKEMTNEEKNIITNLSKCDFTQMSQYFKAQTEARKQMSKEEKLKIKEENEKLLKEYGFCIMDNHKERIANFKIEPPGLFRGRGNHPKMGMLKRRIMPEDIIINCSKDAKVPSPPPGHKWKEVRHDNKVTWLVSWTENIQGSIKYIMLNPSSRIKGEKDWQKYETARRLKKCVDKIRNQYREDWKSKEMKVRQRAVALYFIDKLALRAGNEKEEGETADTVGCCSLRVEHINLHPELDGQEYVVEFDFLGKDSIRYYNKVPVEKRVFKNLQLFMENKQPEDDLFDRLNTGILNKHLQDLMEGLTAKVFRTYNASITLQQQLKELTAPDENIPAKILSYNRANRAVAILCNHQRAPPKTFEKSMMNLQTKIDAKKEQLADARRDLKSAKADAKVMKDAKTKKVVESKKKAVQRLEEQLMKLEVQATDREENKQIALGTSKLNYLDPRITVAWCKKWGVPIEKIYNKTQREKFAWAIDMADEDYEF

[2] = test system: 60 common human cancer cell lines (NCI-60); conditions: read-out: MGM; average GI50 across 60 cell lines; cited from earlier work
breast MCF7 = conditions: read-out: cytotoxicity (GI50 in μM) breast MCF7; cited from earlier work
melanoma UACC-62 = conditions: read-out: cytotoxicity (GI50 in μM) melanoma UACC-62; cited from earlier work
colon HCT-116 = conditions: read-out: cytotoxicity (GI50 in μM) colon HCT-116; cited from earlier work
prostate DU-145 = conditions: read-out: cytotoxicity (GI50 in μM) prostate DU-145; cited from earlier work
ovarian OVACAR-3 = conditions: read-out: cytotoxicity (GI50 in μM) ovarian OVACAR-3; cited from earlier work
Human recombinant Top1 [3] = biological target: T1, Human recombinant Top1; assay: Top1-mediated DNA cleavage assay; type: biochemical; conditions: graded relative to 1 μM camptothecin
recombinant TDP1 = recombinant TDP1 (Homo sapiens, UniProt Q9NUW8); assay: Gel-based assay measuring the inhibition of recombinant TDP1; type: biochemical; conditions: for IC50: read-out: TDP1 inhibition, semiquantitative IC50 scale
[4] = test system: 60 common human cancer cell lines (NCI-60); assay: NCI-60 five-dose screen, mean-graph midpoint; type: cell-based
Outline: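 NCI-DTP screen across 60 human cancer cell lines. One-dose prescreen at 10 μM; compounds passing the cutoff went to five concentrations, 100 μM to 10 nM. GI50 per cell line interpolated from five-dose data.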

[5] = read-out: MGM values, range over the named series
[6] = Homo sapiens, 60 cell, read-out: MGM

Chain of recombinant TDP1 (Q9NUW8 whole entry): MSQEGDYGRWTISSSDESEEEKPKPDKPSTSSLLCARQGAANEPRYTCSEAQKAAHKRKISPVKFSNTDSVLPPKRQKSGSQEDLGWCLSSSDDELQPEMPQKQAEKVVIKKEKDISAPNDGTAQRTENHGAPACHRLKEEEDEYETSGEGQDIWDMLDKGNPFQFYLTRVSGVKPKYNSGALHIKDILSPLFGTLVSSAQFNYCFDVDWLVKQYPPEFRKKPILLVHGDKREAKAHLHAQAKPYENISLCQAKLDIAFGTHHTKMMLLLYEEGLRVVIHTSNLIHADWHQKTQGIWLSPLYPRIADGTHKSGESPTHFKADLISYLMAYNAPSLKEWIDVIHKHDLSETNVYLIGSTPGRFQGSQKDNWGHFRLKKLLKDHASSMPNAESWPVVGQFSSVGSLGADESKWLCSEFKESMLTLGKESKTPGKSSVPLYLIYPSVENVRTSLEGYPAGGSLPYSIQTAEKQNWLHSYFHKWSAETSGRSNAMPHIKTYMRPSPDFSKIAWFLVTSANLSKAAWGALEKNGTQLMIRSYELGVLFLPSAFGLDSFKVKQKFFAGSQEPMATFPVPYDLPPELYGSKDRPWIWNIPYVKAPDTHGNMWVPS

SMILES: COc1cc2c(cc1O)-c1c(c3cc(OC)c(OC)cc3c(=O)n1CCCn1ccnc1)C2=O [Compound 9]
GI50 (lung HOP-62): > 100 µM | Top1 cleavage (Human recombinant Top1 [1]): ++(+) | GI50 [2]: 42000 ± 7000 nM | GI50 (breast MCF7): 0.05 µM | GI50 (melanoma UACC-62): 0.33 µM | GI50 (colon HCT-116): > 100 µM | GI50 (prostate DU-145): > 100 µM | GI50 (ovarian OVACAR-3): > 100 µM

SMILES: Br.COc1cc2c(cc1O)-c1c(c3ccc([N+](=O)[O-])cc3c(=O)n1CCCN)C2=O [Compound 36, 6-(3-Aminopropyl)-8-hydroxy-9-methoxy-3-nitro-5H-indeno[1,2-c]isoquinoline-5,11(6H)-dione Hydrobromide]
TDP1 inhibitory activity (in words) (recombinant TDP1): TDP1 inhibitors | IC50 (recombinant TDP1): 12000 to 37000 nM

SMILES: COc1cc2c(cc1O)C(=O)c1c-2n(CCCN2CCOCC2)c(=O)c2cc([N+](=O)[O-])ccc12 [Compound 21, 9-Hydroxy-8-methoxy-6-(3-morpholinopropyl)-3-nitro-5H-indeno[1,2-c]isoquinoline-5,11(6H)-dione Hydrobromide]
GI50 [4, 5]: 16 to 21 nM

SMILES: COc1cc2c(cc1O)-c1c(c3ccc([N+](=O)[O-])cc3c(=O)n1CCCN1CCOCC1)C2=O [Compound 32, 8-Hydroxy-9-methoxy-6-(3-morpholinopropyl)-3-nitro-5H-indeno[1,2-c]isoquinoline-5,11(6H)-dione Hydrobromide]
GI50 [4, 6]: 200 nM

SMILES: Br.COc1cc2c(cc1O)C(=O)c1c-2n(CCCN)c(=O)c2cc([N+](=O)[O-])ccc12 [Compound 25, 6-(3-Aminopropyl)-9-hydroxy-8-methoxy-3-nitro-5H-indeno[1,2-c]isoquinoline-5,11(6H)-dione Hydrobromide]
GI50 [4, 5]: 16 to 21 nM | TDP1 inhibitory activity (in words) (recombinant TDP1): TDP1 inhibitors | IC50 (recombinant TDP1): 12000 to 37000 nM

SMILES: O=C1c2ccc(O)cc2-c2c1c1ccc([N+](=O)[O-])cc1c(=O)n2CCCn1ccnc1 [Compound 59, 6-(3-(1H-Imidazol-1-yl)propyl)-8-hydroxy-3-nitro-5H-indeno[1,2-c]isoquinoline-5,11(6H)-dione Hydrobromide]
GI50 [4, 5]: 56 to 407 nM

SMILES: COc1cc2c(cc1O)C(=O)c1c-2n(CCCn2ccnc2)c(=O)c2cc([N+](=O)[O-])ccc12 [Compound 23, 6-(3-(1H-Imidazol-1-yl)propyl)-9-hydroxy-8-methoxy-3-nitro-5H-indeno[1,2-c]isoquinoline-5,11(6H)-dione Hydrobromide]
GI50 [4, 5]: 16 to 21 nM

The next lines start with results.

Top1 cleavage (Human recombinant Top1 [3]): +++ (75–95% activity)
SMILES: O=C1c2cccc(O)c2-c2c1c1ccc([N+](=O)[O-])cc1c(=O)n2CCCn1ccnc1 [Compound 44, 6-(3-(1H-Imidazol-1-yl)propyl)-7-hydroxy-3-nitro-5H-indeno[1,2-c]isoquinoline-5,11(6H)-dione]

Top1 cleavage (Human recombinant Top1 [3]): +++++
SMILES: Br.O=C1c2cc(O)ccc2-c2c1c1ccc([N+](=O)[O-])cc1c(=O)n2CCCN1CCOCC1 [Compound 69, 9-Hydroxy-6-(3-morpholinopropyl)-3-nitro-5H-indeno[1,2-c]-isoquinoline-5,11(6H)-dione Hydrobromide]

Top1 cleavage (Human recombinant Top1 [3]): ++++
SMILES: Br.O=C1c2ccc(O)cc2-c2c1c1ccc([N+](=O)[O-])cc1c(=O)n2CCCN1CCOCC1 [Compound 55, 8-(Hydroxy)-6-(3-morpholinopropyl)-3-nitro-5H-indeno[1,2-c]-isoquinoline-5,11(6H)-dione]
GI50 [4, 5]: 56 to 407 nM

TDP1 inhibitory activity (in words) (recombinant TDP1): TDP1 inhibitors | IC50 (recombinant TDP1): 1000 to 12000 nM
SMILES: Br.NCCCn1c2c(c3ccc([N+](=O)[O-])cc3c1=O)C(=O)c1ccc(O)cc1-2 [Compound 63, 6-(3-Aminopropyl)-8-hydroxy-3-nitro-5H-indeno[1,2-c]-isoquinoline-5,11(6H)-dione Hydrobromide]
GI50 [4, 6]: 410 ± 1000 nM | GI50 [4, 5]: 56 to 407 nM

Top1 cleavage (Human recombinant Top1 [3]): ++ (50–75% activity)
SMILES: O=C1c2cccc(O)c2-c2c1c1ccc([N+](=O)[O-])cc1c(=O)n2CCCN1CCOCC1 [Compound 43, 7-Hydroxy-6-(3-morpholinopropyl)-3-nitro-5H-indeno[1,2-c]-isoquinoline-5,11(6H)-dione]

Reference: paper PMC7747014 (Journal of medicinal chemistry, 2015)
